Compounds with a hit are over-represented: about 1.4% of the library has one in this group of screens.
bovine MsrA act: activates bovine MsrA enzyme; purified bovine MsrA, absorbance read-out; activation, % at 10.6 µM; 360,000 tested, 0.3% active; AID 602163; in the data active = activation above about 7.5%;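 also: 0% = vehicle and 100% = reference activator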
MsrA inhibitor: inhibits bovine methionine sulfoxide reductase A | AID 651718 | 360,000 tested, 0.75% active | inhibition, % at 15.5 µM | purified bovine MsrA, absorbance read-out;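 also: 0% = vehicle wells with enzyme and 100% = reference inhibitor wells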
ASAP1 GAP inh: inhibitors of human ASAP1 ArfGAP activity; ASAP1-stimulated ARF1 GTP hydrolysis, GDP FP detection; inhibition, % at 16.5 µM; 360,000 tested, 0.19% active; AID 624377; in the data active = inhibition above about 25%;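 also: 0% = vehicle with enzyme and substrate and 100% = no enzyme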
Target sequence (Q9ULH1 325-724 limits assumed): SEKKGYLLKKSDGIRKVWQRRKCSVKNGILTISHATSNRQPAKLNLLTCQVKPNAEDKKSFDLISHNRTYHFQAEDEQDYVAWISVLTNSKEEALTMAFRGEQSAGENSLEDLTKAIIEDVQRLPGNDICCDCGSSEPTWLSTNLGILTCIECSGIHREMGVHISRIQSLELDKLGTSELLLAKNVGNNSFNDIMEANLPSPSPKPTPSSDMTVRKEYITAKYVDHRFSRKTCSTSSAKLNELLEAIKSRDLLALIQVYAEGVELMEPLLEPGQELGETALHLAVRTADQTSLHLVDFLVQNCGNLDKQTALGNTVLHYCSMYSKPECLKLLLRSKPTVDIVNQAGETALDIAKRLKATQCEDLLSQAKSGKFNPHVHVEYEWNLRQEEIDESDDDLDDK
ARFGAP1 inhibitor: rat ARFGAP1 inhibition; inhibition, % at 16.5 µM; 360,000 tested, 0.26% active; AID 651572; Arfgap1-stimulated ARF1 GTP hydrolysis, GDP FP detection; Q62848;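 active = inhibition above a per-plate limit, mean inhibition of low control wells plus 3 SD, cut at about 25% in these data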;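 also: 0% = DMSO wells with enzyme and 100% = wells lacking Arfgap1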
Target sequence (Q62848 1-136 limits assumed): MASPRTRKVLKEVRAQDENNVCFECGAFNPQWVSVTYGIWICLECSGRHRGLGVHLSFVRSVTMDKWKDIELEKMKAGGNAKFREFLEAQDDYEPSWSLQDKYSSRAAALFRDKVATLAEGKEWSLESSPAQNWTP
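Assay system: purified rat His6-Arfgap1 residues 1-136 (GAP domain); Reagent: human Δ17 ARF1 bound to GTP; Dosing: 16.5 µM single point, 1.26% DMSO; Times: GTP hydrolysis reaction 2 h at 25 °C; Signal: FP, GDP Alexa 633 tracer displaced from anti-GDP antibody, 620/688 nm; Measure: % inhibition from polarization.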
MsrA inh confirm: confirmation of bovine MsrA inhibitors | shares compounds with MsrA inhibitor | purified bovine MsrA, absorbance read-out | inhibition, % at 15.5 µM | 2,300 tested, 41% active | AID 651822;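 also: coupled to thioredoxin reductase with NADPH and selenocystamine and DMSO as substrate; 0% = vehicle only and 100% = full effect of reference inhibitor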
Active calls of the source: *; / = no result given. Rule as the data show it, unless noted: active = inhibition above about 4.5%; inactive = the rest.

SMILES	bovine MsrA act	MsrA inhibitor	ASAP1 GAP inh	ARFGAP1 inhibitor	MsrA inh confirm
O=C(OCc1ccccc1)N1Cc2ccnnc2CC1c1ccccc1Br (configuration not stated)	-1.1	0.3	6.4	7.6	/
COc1ccc(/C=N/Nc2nccnc2Cl)cc1	-5.2	4.7*	5.1	4.4	2.1
CCOC(=O)Cn1c(C)cc(=O)c2cccc(C)c21	-0.6	0.7	1.9	6.2	/
COc1ccc(NC(=O)c2ccc(S(=O)(=O)N3CCOCC3)o2)cc1	-4.6	0.6	-4.5	-8.6	/
O=C(N=Nc1c(O)[nH]c2ccc(F)cc12)c1ccc(NS(=O)(=O)c2cccs2)cc1	-1.5	1.8	6.3	1.8	/
CCCSc1nc(N2CCOCC2)c2c(c1C#N)CCCC2	-4.3	12.7*	-3.6	4.3	11.0*
c1ccc(N2CCOCCOCCOCCOCC2)cc1	-1.1	-0.5	8.0	2.7	/
C=CCOC(=O)COc1ccc2c3c(c(=O)oc2c1)CCCC3	-6.0	-1.1	-5.9	6.8	/
O=C(CN1c2cccc3cccc(c23)S1(=O)=O)Nc1ccc(F)c(F)c1F	-1.9	0.4	5.8	-10.5	/
Cc1nn(-c2ccc(Cl)cc2)c(Cl)c1/C=N/NC(=O)c1ccc(NS(=O)(=O)c2cccs2)cc1	-3.4	0.8	-11.9	7.5	/
CCCCOc1ccc(/C(O)=C2/C(=O)C(=O)N(CCN(C)C)C2c2ccc(O)c(OC)c2)cc1 (configuration not stated)	-2.3	8.1*	-10.7	4.8	0.2
O=C(COC(=O)C1CC(=O)N(Cc2ccco2)C1)Nc1nc(-c2ccc(F)cc2)cs1 (configuration not stated)	-2.1	1.3	-2.7	0.6	/
C=CCNc1nc(N)c(C(=O)Nc2cc(C)on2)s1	-6.2	6.2*	0.0	7.2	3.1
N#CCCSc1nc(N2CCOCC2)c2c(c1C#N)CCCC2	0.1	18.2*	7.3	-3.6	15.0*
CN(C)S(=O)(=O)c1ccc(Cl)c(C(=O)NNC(=O)c2ccc3c(c2)OCO3)c1	-1.8	0.6	-7.1	-0.1	/
O=C1CCC(=O)N1c1nc2nc(-c3ccccc3)cc(-c3ccccc3)n2n1	-8.1	4.7*	-6.9	6.1	1.9
CC(=O)c1ccc(-n2c(C)c(C(C)=O)c3cc(O)ccc32)cc1	-3.3	1.0	7.6	2.5	/
Nc1n[nH]c(N)c1N=Nc1ccccc1	-5.1	5.0*	2.9	1.7	3.9
Cc1ccccc1C(=O)N1CCN(c2ccccn2)CC1	6.7	-0.9	-10.0	4.9	/
COCc1cc(C)nc(N/N=C/c2ccc(-c3cc(C(=O)O)ccc3Cl)o2)c1C#N	/	5.3*	0.5	-2.8	1.4
O=C(N/N=C/C(Cl)=C\c1ccccc1)c1ccco1	-4.8	3.9	-0.9	0.8	/
Nc1[nH]c(C(=O)c2ccc(Br)cc2)c(-c2ccccc2Cl)c1C(=O)NCCc1c[nH]c2ccccc12	/	1.5	11.2	11.7	/
O=[N+]([O-])c1cc(S(=O)(=O)Nc2ccccc2)ccc1Nc1ccccc1	-4.8	5.7*	-22.3	6.8	3.8
COC(=O)c1cccc(S(=O)(=O)N2CCC(c3nc4ccccc4o3)CC2)c1	-9.3	-0.6	-9.9	3.3	/
S=c1[nH]c2ccccc2n2c(=S)[nH]nc12	5.6	3.7	-14.2	22.7	/
SMILES	bovine MsrA act	MsrA inhibitor	ASAP1 GAP inh	ARFGAP1 inhibitor	MsrA inh confirm
Cn1ccc(C(=O)N/N=C/c2c[nH]c3ccccc23)n1	-14.1	5.7*	-1.6	10.9	3.1
CC(C)CC1NC(=O)c2ccccc2-n2c1nc1ccc(Cl)cc1c2=O (configuration not stated)	/	1.2	2.1	-12.0	/
COc1cc(/C=N/NC(=O)c2ccc3c(c2)OCCO3)cc(Cl)c1O	-9.5	6.0*	7.7	-14.6	5.0*
CSc1nc(N2CCOCC2)c2c(c1C#N)CCCCC2	-1.6	5.5*	-9.4	-3.1	3.0
COc1ccc(N2CC(C(=O)N/N=C/c3cc([N+](=O)[O-])ccc3O)CC2=O)cc1 (configuration not stated)	-4.0	5.2*	2.0	5.2	3.2
Cc1nc(N/N=C/c2ccc(O)cc2O)cc(N2CCOCC2)n1	-3.7	4.8*	2.8	7.7	4.3
COc1ccc(-c2cc(C(F)F)n3ncc(C(=O)N4CCc5ccccc54)c3n2)cc1	-1.7	0.2	12.3	-0.7	/
COC(=O)[C@]12C[C@H](CC(=O)N3CCN(C(=O)c4ccco4)CC3)C(=O)N(CCC3=CCCCC3)C1=C[C@H](COCc1ccccc1)O[C@@H]2C	/	-0.2	-9.3	-5.0	/
Nc1ccc(C(=O)N/N=C/c2sc(N3CCOCC3)nc2-c2ccccc2)cc1	-3.0	7.4*	17.4	-0.5	3.7
NC(=O)C1CN(C(=O)c2nn(Cc3ccccc3)c(=O)c3ccccc23)c2ccccc2O1 (configuration not stated)	-1.0	0.1	2.8	-4.6	/
O=C(Nc1cccc(C(=O)O)c1)/C(=C\c1ccc2c(c1)OCO2)NC(=O)c1ccc(Br)cc1	-18.8	6.1*	2.7	-0.7	1.9
COc1ccc(NC(=S)NNC(=O)CNc2ccc(Cl)cc2)cc1	-2.0	0.4	2.1	8.5	/
COc1cc(/C=N/N=C(\N)c2nonc2N)ccc1O	-5.7	5.5*	-10.1	5.2	4.5
COc1ccc(/C=C/C(=O)Nc2ccc(-n3nncc3-c3ccc(OC)c(OC)c3)cc2)cc1OC	-1.8	5.1*	9.6	21.6	4.4
CCCCN1C(=O)C(C#N)CC2=C1CC(C)(C)CC2=O (configuration not stated)	-0.5	0.9	6.5	-11.4	/
Cc1nc2scc(-c3cccs3)c2c(=O)n1-n1cccc1	1.1	15.2*	2.7	-6.8	10.5*
O=C(N/N=C/c1sc(N2CCOCC2)nc1-c1ccccc1)c1cccc(S(=O)(=O)N2CCOCC2)c1	2.4	3.5	6.5	-0.3	/
CN(C(=O)c1cccc(NC(=O)Cc2ccc(NC(=O)C3CCN(C(=O)c4ccccc4)CC3)cc2)c1)C1CC1	-1.1	-0.7	15.5	-10.1	/
CC(=O)Nc1ccc(C=NNc2ccc(S(=O)(=O)Nc3ccccc3C(=O)O)cc2[N+](=O)[O-])cc1	-7.5	6.0*	16.1	12.1	4.9*
CCOc1cc2c(cc1C=O)OC(C)C2 (configuration not stated)	-3.2	4.8*	-7.0	3.6	2.5
Oc1ccc(/C=N/Nc2nccnc2Cl)c(O)c1	-8.2	5.1*	-2.8	-4.2	4.2
C[n+]1ccccc1/C=C/c1ccc2ncccc2c1	-4.2	6.9*	8.7	-2.2	6.9*
Clc1ccccc1CSc1nnc(-c2ccccn2)n1Cc1ccco1	-5.1	0.8	-8.3	0.8	/
Cn1cc(-c2ccccc2C(=O)O)c(=O)c2cc(Cl)ccc21	-2.8	4.9*	5.8	-8.4	1.7
Cc1nc(-c2ccccc2)[nH]c(=O)c1Oc1ccc(Cl)cc1Cl	-1.1	0.5	-12.2	-2.7	/
COc1cc(/C=N/Nc2nc3ccccc3[nH]2)ccc1O	-4.1	4.9*	17.5	0.1	3.4
O=C(CCN1C(=O)c2ccccc2C1=O)Nc1sc2c(c1C(=O)NCC1CCCO1)CCC2 (configuration not stated)	-4.2	0.5	-7.4	-18.1	/
